pIC50: −log10 of the molar value.
Experiments:
K562 [1] = assay: Growth inhibition of human K562 cells assessed as cell growth at 10^-8 M incubated for 48 hrs by sulforhodamine B assay relative to control; type: functional; details: K562, 48 h, read-out: Activity
A498 [2] = assay: Growth inhibition of human A498 cells assessed as cell growth at 10^-6 M incubated for 48 hrs by sulforhodamine B assay relative to control; type: functional; details: A498, 48 h, read-out: Activity
BT-549 = assay: Growth inhibition of human BT549 cells assessed as cell growth at 10^-6 M incubated for 48 hrs by sulforhodamine B assay relative to control; type: functional; details: BT-549, 48 h, read-out: Activity
IGROV-1 = assay: Growth inhibition of human IGROV1 cells assessed as cell growth at 10^-8 M incubated for 48 hrs by sulforhodamine B assay relative to control; type: functional; details: IGROV-1, 48 h, read-out: Activity
OVCAR-8 = assay: Growth inhibition of human OVCAR8 cells assessed as cell growth at 10^-8 M incubated for 48 hrs by sulforhodamine B assay relative to control; type: functional; details: OVCAR-8, 48 h, read-out: Activity
HCC 2998 [3] = assay: Cytotoxicity against human HCC2998 cells after 48 hrs by SRB assay; type: functional; details: HCC 2998, 48 h; for CC50: read-out: pLC50 (the source's name) (converted)
MDA-MB-231 [4] = assay: Growth inhibition of human MDA-MB-231 cells assessed as cell growth at 10^-7 M incubated for 48 hrs by sulforhodamine B assay relative to control; type: functional; details: MDA-MB-231, 48 h, read-out: Activity
K562 [5] = assay: Cytotoxicity against human K562 cells after 48 hrs by SRB assay; type: functional; details: K562, 48 h; for CC50: read-out: LC50 (the source's name)
M14 [6] = assay: Growth inhibition of human M14 cells assessed as cell growth at 10^-6 M incubated for 48 hrs by sulforhodamine B assay relative to control; type: functional; details: M14, 48 h, read-out: Activity
A498 [7] = assay: Growth inhibition of human A498 cells assessed as cell growth at 10^-8 M incubated for 48 hrs by sulforhodamine B assay relative to control; type: functional; details: A498, 48 h, read-out: Activity
KM12 [8] = assay: Cytotoxicity against human KM12 cells after 48 hrs by SRB assay; type: functional; details: KM12, 48 h; for CC50: read-out: pLC50 (the source's name) (converted)
SR = assay: Growth inhibition of human SR cells assessed as cell growth at 10^-7 M incubated for 48 hrs by sulforhodamine B assay relative to control; type: functional; details: read-out: Activity
EKVX = assay: Growth inhibition of human EKVX cells assessed as cell growth at 10^-7 M incubated for 48 hrs by sulforhodamine B assay relative to control; type: functional; details: read-out: Activity
DU-145 = assay: Growth inhibition of human DU145 cells assessed as cell growth at 10^-7 M incubated for 48 hrs by sulforhodamine B assay relative to control; type: functional; details: DU-145, 48 h, read-out: Activity
OVCAR-5 [9] = assay: Cytotoxicity against human OVCAR5 cells after 48 hrs by SRB assay; type: functional; details: OVCAR-5, 48 h; for CC50: read-out: pLC50 (the source's name) (converted)
786-0 = assay: Growth inhibition of human 786-0 cells assessed as cell growth at 10^-7 M incubated for 48 hrs by sulforhodamine B assay relative to control; type: functional; details: 786-0, 48 h, read-out: Activity
NCI-H23 = assay: Growth inhibition of human NCI-H23 cells assessed as cell growth at 10^-7 M incubated for 48 hrs by sulforhodamine B assay relative to control; type: functional; details: NCI-H23, 48 h, read-out: Activity
NCI-H322M = assay: Growth inhibition of human NCI-H322M cells assessed as cell growth at 10^-5 M incubated for 48 hrs by sulforhodamine B assay relative to control; type: functional; details: read-out: Activity
PC-3 = assay: Growth inhibition of human PC3 cells assessed as cell growth at 10^-7 M incubated for 48 hrs by sulforhodamine B assay relative to control; type: functional; details: PC-3, 48 h, read-out: Activity
KM12 [10] = assay: Growth inhibition of human KM12 cells assessed as cell growth at 10^-5 M incubated for 48 hrs by sulforhodamine B assay relative to control; type: functional; details: KM12, 48 h, read-out: Activity
A549 = assay: Cytotoxicity against human A549 cells after 48 hrs by SRB assay; type: functional; details: A549, 48 h; for CC50: read-out: pLC50 (the source's name) (converted)
SF-539 = assay: Growth inhibition of human SF539 cells assessed as cell growth at 10^-8 M incubated for 48 hrs by sulforhodamine B assay relative to control; type: functional; details: SF-539, 48 h, read-out: Activity
HMEC-1 = assay: Antiproliferative activity against HMEC1 cells after 4 days by Coulter counter method; type: cell-based; details: Homo sapiens, HMEC-1, 96 h
Method in brief: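 Primary HUVEC, primary HMVEC-d and the HMEC-1 line seeded at 20,000 cells/well in gelatin-coated plates in EC growth medium (EGM2). After overnight incubation, 5-fold compound dilutions added. Cells proliferated four days with compound, then trypsinized and counted by Coulter counter to derive IC₅₀.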

OVCAR-3 = assay: Growth inhibition of human OVCAR3 cells assessed as cell growth at 10^-4 M incubated for 48 hrs by sulforhodamine B assay relative to control; type: functional; details: OVCAR-3, 48 h, read-out: Activity
OVCAR-5 [11] = assay: Growth inhibition of human OVCAR5 cells assessed as cell growth at 10^-8 M incubated for 48 hrs by sulforhodamine B assay relative to control; type: functional; details: OVCAR-5, 48 h, read-out: Activity
SW-620 = assay: Growth inhibition of human SW620 cells assessed as cell growth at 10^-7 M incubated for 48 hrs by sulforhodamine B assay relative to control; type: functional; details: SW-620, 48 h, read-out: Activity
MDA-MB-231 [12] = assay: Growth inhibition of human MDA-MB-231 cells assessed as cell growth at 10^-8 M incubated for 48 hrs by sulforhodamine B assay relative to control; type: functional; details: MDA-MB-231, 48 h, read-out: Activity
SNB-75 = assay: Growth inhibition of human SNB75 cells assessed as cell growth at 10^-6 M incubated for 48 hrs by sulforhodamine B assay relative to control; type: functional; details: SNB-75, 48 h, read-out: Activity
M14 [13] = assay: Growth inhibition of human M14 cells assessed as cell growth at 10^-5 M incubated for 48 hrs by sulforhodamine B assay relative to control; type: functional; details: M14, 48 h, read-out: Activity
Malme-3M = assay: Growth inhibition of human MALME-3M cells assessed as cell growth at 10^-7 M incubated for 48 hrs by sulforhodamine B assay relative to control; type: functional; details: read-out: Activity
HCC 2998 [14] = assay: Growth inhibition of human HCC2998 cells assessed as cell growth at 10^-7 M incubated for 48 hrs by sulforhodamine B assay relative to control; type: functional; details: HCC 2998, 48 h, read-out: Activity
RPMI-8226 = assay: Cytotoxicity against human RPMI8226 cells after 48 hrs by SRB assay; type: functional; details: RPMI-8226, 48 h; for CC50: read-out: LC50 (the source's name)

Structure (SMILES): C#C[C@@]1(O)[C@@H](CO)O[C@@H](n2ccc3c(N)ncnc32)[C@@H]1O
- growth at 0.01 µM (K562 [1]): 103%
- growth at 1 µM (A498 [2]): 80%
- growth at 1 µM (BT-549): 80%
- growth at 0.01 µM (IGROV-1): 101%
- growth at 0.01 µM (OVCAR-8): 103%
- TGI (HCC 2998 [3]; read-out: TGI): 3.12 µM
- GI50 (HCC 2998 [3]; read-out: pGI50 (converted)): 1.45 µM
- CC50 (HCC 2998 [3]): 6.76 µM
- TGI (HCC 2998 [3]; read-out: pTGI (converted)): 3.09 µM
- growth at 0.1 µM (MDA-MB-231 [4]): 106%
- CC50 (K562 [5]): > 100 µM
- TGI (K562 [5]; read-out: TGI): > 100 µM
- GI50 (K562 [5]; read-out: pGI50 (converted)): 0.813 µM
- TGI (K562 [5]; read-out: pTGI): > 100 µM
- growth at 1 µM (M14 [6]): 73%
- growth at 0.01 µM (A498 [7]): 85%
- TGI (KM12 [8]; read-out: TGI): 10.9 µM
- CC50 (KM12 [8]): 91.2 µM
- TGI (KM12 [8]; read-out: pTGI (converted)): 11 µM
- growth at 0.1 µM (SR): 96%
- growth at 0.1 µM (EKVX): 92%
- growth at 0.1 µM (DU-145): 98%
- TGI (OVCAR-5 [9]; read-out: TGI): 8.54 µM
- GI50 (OVCAR-5 [9]; read-out: pGI50 (converted)): 3.09 µM
- CC50 (OVCAR-5 [9]): > 100 µM
- TGI (OVCAR-5 [9]; read-out: pTGI (converted)): 8.51 µM
- growth at 0.1 µM (786-0): 92%
- growth at 0.1 µM (NCI-H23): 93%
- growth at 10 µM (NCI-H322M): -16%
- growth at 0.1 µM (PC-3): 97%
- growth at 10 µM (KM12 [10]): 2%
- TGI (A549; read-out: TGI): > 100 µM
- GI50 (A549; read-out: pGI50 (converted)): 1.32 µM
- CC50 (A549): > 100 µM
- TGI (A549; read-out: pTGI (converted)): > 100 µM
- growth at 0.01 µM (SF-539): 92%
- pIC50 (HMEC-1): 7.21
- growth at 100 µM (OVCAR-3): -36%
- growth at 0.01 µM (OVCAR-5 [11]): 87%
- growth at 0.1 µM (SW-620): 77%
- growth at 0.01 µM (MDA-MB-231 [12]): 104%
- growth at 1 µM (SNB-75): 90%
- growth at 10 µM (M14 [13]): -80%
- growth at 0.1 µM (Malme-3M): 97%
- growth at 0.1 µM (HCC 2998 [14]): 93%
- CC50 (RPMI-8226): > 100 µM
- TGI (RPMI-8226; read-out: TGI): > 100 µM
- GI50 (RPMI-8226; read-out: pGI50 (converted)): 0.776 µM
- TGI (RPMI-8226; read-out: pTGI (converted)): > 100 µM

Structure (SMILES): C#C[C@@]1(O)[C@@H](CO)O[C@@H](n2cc(Br)c3c(N)ncnc32)[C@@H]1O
- growth at 0.01 µM (K562 [1]): 87 to 99%
- growth at 0.01 µM (IGROV-1): 81 to 88%
- growth at 0.01 µM (OVCAR-8): 53 to 76%
- GI50 (HCC 2998 [3]; read-out: GI50): 0.169 to 0.24 µM
- TGI (HCC 2998 [3]; read-out: TGI): 0.525 to 1.25 µM
- CC50 (HCC 2998 [3]): > 100 µM
- growth at 0.1 µM (MDA-MB-231 [4]): 36 to 71%
- GI50 (K562 [5]; read-out: GI50): 0.0411 to 0.09 µM
- CC50 (K562 [5]): > 100 µM
- TGI (K562 [5]; read-out: TGI): > 100 µM
- TGI (K562 [5]; read-out: pTGI): > 100 µM
- growth at 1 µM (M14 [6]): 20 to 24%
- growth at 0.01 µM (A498 [7]): 95 to 97%
- GI50 (KM12 [8]; read-out: GI50): 0.0946 to 0.121 µM
- TGI (KM12 [8]; read-out: TGI): > 100 µM
- CC50 (KM12 [8]): > 100 µM
- TGI (KM12 [8]; read-out: pTGI (converted)): > 100 µM
- growth at 0.1 µM (SR): 20 to 46%
- growth at 0.1 µM (EKVX): 60 to 74%
- growth at 0.1 µM (DU-145): 38 to 58%
- GI50 (OVCAR-5 [9]; read-out: GI50): 0.257 to 1.37 µM
- TGI (OVCAR-5 [9]; read-out: TGI): 56.7 to 100 µM
- CC50 (OVCAR-5 [9]): > 100 µM
- growth at 0.1 µM (786-0): 69 to 88%
- growth at 0.1 µM (NCI-H23): 61 to 70%
- growth at 10 µM (NCI-H322M): -12%
- growth at 0.1 µM (PC-3): 33 to 61%
- growth at 10 µM (KM12 [10]): 7 to 12%
- GI50 (A549; read-out: GI50): 0.09 to 0.283 µM
- CC50 (A549): > 100 µM
- growth at 0.01 µM (SF-539): 91 to 93%
- pIC50 (HMEC-1): 8.35
- growth at 0.01 µM (OVCAR-5 [11]): 98 to 99%
- growth at 0.1 µM (SW-620): 18 to 45%
- growth at 0.01 µM (MDA-MB-231 [12]): 90 to 104%
- growth at 10 µM (M14 [13]): 6 to 11%
- growth at 0.1 µM (Malme-3M): 77 to 79%
- growth at 0.1 µM (HCC 2998 [14]): 73 to 80%
- GI50 (RPMI-8226; read-out: GI50): 0.0673 to 0.242 µM
- CC50 (RPMI-8226): > 100 µM
- TGI (RPMI-8226; read-out: TGI): 0.733 to 0.934 µM
